The target in assay [1] is Poly [ADP-ribose] polymerase 1 (Homo sapiens) (UniProt P09874). The experiment in a line: Inhibition of human full-length PARP1 expressed in bacterial expression system assessed as reduction in enzyme mediated autoPARylation at 100 uM using NAD+ as substrate preincubated for 30 mins followed by substrate addition and measured after 2 hrs by immunoblot analysis. The settings on record: time 2.5 hrs. In short, it runs like this: (§1)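 Full-length human PARP1 or PARP2, expressed recombinantly in and purified from bacteria, auto-PARylated without or with 100 μM compound. Read-out was immunoblot with an anti-PAR antibody. Loading control was anti-His₆ for PARP1 and anti-PARP2 antibody for PARP2. Signal was quantified by densitometry normalized to the loading control, with significance testing.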
Background: A western blot detects proteins with antibodies after separation by electrophoresis.

In assay [2] the target is T1, Poly [ADP-ribose] polymerase 2 (Homo sapiens, UniProt Q9UGN5). The experiment in a line: Inhibition of human full-length PARP2 expressed in bacterial expression system assessed as reduction in enzyme mediated autoPARylation at 100 uM using NAD+ as substrate preincubated for 30 mins followed by substrate addition and measured after 2 hrs by immunoblot analysis. The conditions noted are these: time 2.5 hrs. In short, it runs like this:
as §1

Assay [3] has as its target T2, Poly [ADP-ribose] polymerase tankyrase-1 (Homo sapiens) (UniProt O95271).
T2 sequence (whole entry): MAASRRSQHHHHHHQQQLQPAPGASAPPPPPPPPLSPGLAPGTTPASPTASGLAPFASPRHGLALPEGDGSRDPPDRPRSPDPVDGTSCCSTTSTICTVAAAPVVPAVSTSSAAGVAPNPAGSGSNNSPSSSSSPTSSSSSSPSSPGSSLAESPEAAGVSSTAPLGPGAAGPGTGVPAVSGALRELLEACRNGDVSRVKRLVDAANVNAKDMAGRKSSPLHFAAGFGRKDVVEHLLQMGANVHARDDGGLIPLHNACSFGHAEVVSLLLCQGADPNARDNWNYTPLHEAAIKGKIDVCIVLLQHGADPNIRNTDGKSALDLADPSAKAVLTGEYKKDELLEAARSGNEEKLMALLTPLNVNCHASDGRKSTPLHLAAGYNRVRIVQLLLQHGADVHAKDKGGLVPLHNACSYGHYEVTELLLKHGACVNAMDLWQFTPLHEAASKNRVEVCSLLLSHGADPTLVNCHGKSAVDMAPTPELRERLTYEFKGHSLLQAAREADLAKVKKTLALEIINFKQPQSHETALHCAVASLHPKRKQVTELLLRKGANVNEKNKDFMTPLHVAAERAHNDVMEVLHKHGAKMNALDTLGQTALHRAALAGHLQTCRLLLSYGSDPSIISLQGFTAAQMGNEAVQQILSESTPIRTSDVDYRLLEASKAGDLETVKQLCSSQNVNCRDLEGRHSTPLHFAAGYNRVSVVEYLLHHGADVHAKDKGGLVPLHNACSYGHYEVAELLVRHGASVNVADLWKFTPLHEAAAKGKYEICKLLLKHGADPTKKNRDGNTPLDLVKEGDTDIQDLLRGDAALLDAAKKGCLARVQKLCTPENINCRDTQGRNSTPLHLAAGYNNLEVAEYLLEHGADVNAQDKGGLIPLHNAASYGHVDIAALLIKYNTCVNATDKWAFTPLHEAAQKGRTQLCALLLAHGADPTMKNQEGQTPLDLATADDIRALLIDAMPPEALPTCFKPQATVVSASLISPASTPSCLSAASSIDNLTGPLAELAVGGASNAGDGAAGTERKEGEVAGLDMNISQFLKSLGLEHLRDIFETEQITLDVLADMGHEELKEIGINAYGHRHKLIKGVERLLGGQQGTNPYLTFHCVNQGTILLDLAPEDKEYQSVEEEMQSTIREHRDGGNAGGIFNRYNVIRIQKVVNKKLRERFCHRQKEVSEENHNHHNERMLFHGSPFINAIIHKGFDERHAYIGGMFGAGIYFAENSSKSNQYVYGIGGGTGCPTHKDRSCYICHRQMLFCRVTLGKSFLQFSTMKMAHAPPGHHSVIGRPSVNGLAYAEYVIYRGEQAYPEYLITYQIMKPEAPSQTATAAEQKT
The assay can be described thus: Inhibition of human PARP5a catalytic domain expressed in bacterial expression system assessed as reduction in enzyme mediated autoPARylation at 100 uM using NAD+ as substrate measured after 2 hrs by immunoblot analysis. In short, it runs like this:
(§2)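 Catalytic domains of human PARP5a (PARylation) and PARP10 (MARylation), bacterially expressed and purified, were auto-ADP-ribosylated with NAD⁺ without or with 100 μM compound. Detection was by immunoblot using the AF1521 macrodomain pan-ADPr binding reagent, with anti-His₆ loading control. Densitometry was normalized to the loading control.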

Assay [4] addresses T3, Protein mono-ADP-ribosyltransferase PARP10 (Homo sapiens) (UniProt Q53GL7).
T3 sequence (whole entry): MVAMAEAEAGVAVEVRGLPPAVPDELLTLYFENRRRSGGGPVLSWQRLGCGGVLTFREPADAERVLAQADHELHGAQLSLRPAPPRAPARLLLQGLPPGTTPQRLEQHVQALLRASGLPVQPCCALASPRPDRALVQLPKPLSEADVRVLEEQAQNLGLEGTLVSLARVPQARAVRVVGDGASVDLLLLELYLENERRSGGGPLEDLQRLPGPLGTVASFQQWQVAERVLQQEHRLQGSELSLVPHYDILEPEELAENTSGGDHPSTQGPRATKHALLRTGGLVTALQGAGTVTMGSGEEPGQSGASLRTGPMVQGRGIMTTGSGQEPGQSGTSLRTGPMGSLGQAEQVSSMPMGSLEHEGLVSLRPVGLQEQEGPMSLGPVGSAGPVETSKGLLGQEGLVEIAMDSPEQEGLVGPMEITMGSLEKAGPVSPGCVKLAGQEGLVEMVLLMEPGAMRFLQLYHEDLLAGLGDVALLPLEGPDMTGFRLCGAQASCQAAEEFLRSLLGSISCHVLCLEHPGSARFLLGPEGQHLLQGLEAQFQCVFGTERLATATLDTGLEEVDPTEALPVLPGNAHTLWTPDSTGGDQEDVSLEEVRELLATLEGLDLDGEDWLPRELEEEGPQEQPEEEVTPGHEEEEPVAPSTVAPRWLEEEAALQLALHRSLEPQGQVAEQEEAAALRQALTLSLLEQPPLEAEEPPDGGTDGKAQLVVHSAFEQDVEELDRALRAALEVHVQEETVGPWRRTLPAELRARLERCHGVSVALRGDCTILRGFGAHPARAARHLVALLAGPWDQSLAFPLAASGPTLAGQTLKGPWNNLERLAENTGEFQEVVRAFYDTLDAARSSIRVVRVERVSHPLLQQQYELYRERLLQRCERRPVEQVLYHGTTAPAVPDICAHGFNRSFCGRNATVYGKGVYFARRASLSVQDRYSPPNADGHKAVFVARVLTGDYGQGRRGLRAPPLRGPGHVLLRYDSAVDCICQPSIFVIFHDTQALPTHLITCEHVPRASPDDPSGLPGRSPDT
The experiment in a line: Inhibition of human PARP10 catalytic domain expressed in bacterial expression system assessed as reduction in enzyme mediated autoPARylation at 100 uM using NAD+ as substrate measured after 2 hrs by immunoblot analysis. In short, it runs like this:
as §2

For assay [5], the system named is HAP1. The experiment in a line: Inhibition of PARP in human HAP1 cell lysates assessed as reduction in protein ADP-ribosylation at 100 uM using NAD+ as substrate measured after 2 hrs by immunoblot analysis. Format: subcellular. In short, it runs like this:
(§3)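 HAP1 or HAP1/PARP1-KO cell lysates were ADP-ribosylated without or with 100 μM compound. Protein ADP-ribosylation was detected by immunoblot with the AF1521 macrodomain pan-ADPr binding reagent, with anti-GAPDH as loading control. Densitometric signal was normalized to loading control and tested for significance.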

Assay [6] deals with HAP1. The assay can be described thus: Inhibition of PARP in human HAP1 PARP1-KO cell lysates assessed as reduction in protein ADP-ribosylation at 100 uM using NAD+ as substrate measured after 2 hrs by immunoblot analysis. Format: subcellular. The gist of the method: as §3
Assay [7] deals with T4, Protein mono-ADP-ribosyltransferase PARP10 (Homo sapiens, UniProt Q53GL7).
T4 sequence (Q53GL7 whole entry): T3 sequence (whole entry)
The experiment in a line: Inhibition of human PARP10 catalytic domain expressed in bacterial expression system assessed as reduction in enzyme mediated autoPARylation using NAD+ as substrate measured after 2 hrs by immunoblot analysis.

Assay [8] concerns the target T1, Poly [ADP-ribose] polymerase 2. The experiment in a line: Inhibition of human full-length PARP2 expressed in bacterial expression system assessed as reduction in enzyme mediated autoPARylation using NAD+ as substrate preincubated for 30 mins followed by substrate addition and measured after 2 hrs by immunoblot analysis.

Among the data in ChEMBL document CHEMBL6127150, “Discovery of PARP1-Sparing Inhibitors for Protein ADP-Ribosylation” (ACS Med Chem Lett, 2024) are inhibition and IC50 values, retold here.

The source made the active and inactive calls. No cut-off for these calls is given here.

T1 sequence (Q9UGN5 whole entry): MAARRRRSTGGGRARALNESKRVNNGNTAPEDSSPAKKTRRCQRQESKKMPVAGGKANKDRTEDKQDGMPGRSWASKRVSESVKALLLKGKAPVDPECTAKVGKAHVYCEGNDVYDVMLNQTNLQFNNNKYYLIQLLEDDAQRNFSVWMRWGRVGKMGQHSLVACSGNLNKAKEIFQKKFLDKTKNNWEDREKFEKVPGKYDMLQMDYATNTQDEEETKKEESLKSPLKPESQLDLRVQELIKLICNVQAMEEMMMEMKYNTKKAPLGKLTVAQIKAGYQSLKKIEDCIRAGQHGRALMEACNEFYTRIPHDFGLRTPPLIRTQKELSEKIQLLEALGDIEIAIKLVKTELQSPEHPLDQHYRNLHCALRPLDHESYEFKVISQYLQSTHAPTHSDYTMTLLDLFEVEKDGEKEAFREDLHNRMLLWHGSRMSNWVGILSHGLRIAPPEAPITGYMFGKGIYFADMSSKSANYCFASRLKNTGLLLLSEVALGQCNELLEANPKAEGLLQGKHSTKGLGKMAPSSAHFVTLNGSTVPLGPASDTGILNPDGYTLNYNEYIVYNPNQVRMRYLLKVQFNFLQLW
Poly [ADP-ribose] polymerase 1 (Homo sapiens), sequence (P09874 whole entry): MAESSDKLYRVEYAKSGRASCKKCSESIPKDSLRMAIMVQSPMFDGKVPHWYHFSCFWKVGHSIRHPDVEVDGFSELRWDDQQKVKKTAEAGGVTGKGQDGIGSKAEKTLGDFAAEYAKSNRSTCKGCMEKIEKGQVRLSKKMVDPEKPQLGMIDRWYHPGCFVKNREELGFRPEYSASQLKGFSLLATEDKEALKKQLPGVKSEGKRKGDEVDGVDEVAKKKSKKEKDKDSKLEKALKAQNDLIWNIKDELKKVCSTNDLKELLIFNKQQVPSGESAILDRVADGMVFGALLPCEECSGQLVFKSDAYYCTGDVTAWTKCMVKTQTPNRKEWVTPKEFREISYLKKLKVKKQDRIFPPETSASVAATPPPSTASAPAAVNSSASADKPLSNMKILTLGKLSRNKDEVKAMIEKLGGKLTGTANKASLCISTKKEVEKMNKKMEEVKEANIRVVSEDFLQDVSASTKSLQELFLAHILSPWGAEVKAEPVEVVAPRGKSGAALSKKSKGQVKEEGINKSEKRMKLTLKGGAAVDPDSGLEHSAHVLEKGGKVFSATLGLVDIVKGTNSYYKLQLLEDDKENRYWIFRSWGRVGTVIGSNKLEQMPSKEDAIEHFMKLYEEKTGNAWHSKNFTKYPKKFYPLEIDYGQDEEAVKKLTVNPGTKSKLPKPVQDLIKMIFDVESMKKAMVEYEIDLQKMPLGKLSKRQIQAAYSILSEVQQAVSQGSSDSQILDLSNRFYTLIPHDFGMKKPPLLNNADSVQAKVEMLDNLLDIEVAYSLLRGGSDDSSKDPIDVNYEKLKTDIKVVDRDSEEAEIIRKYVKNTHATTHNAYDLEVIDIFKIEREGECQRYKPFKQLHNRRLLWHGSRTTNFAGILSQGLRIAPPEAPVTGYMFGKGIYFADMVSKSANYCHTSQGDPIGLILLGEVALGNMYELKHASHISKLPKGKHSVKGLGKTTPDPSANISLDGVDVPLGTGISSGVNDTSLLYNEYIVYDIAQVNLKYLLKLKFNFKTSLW

`CC(=O)c1cccc(CCOc2ccccc2C(N)=O)c1`: the inhibition entry in assay [1] was “inactive”. Besides, the inhibition entry in assay [2], in assay [3], in assay [4], in assay [5] and in assay [6] was “Active” throughout. The IC50 (commonly the concentration at which inhibition is half-maximal) in assay [7] was found to be 48.3 µM; in assay [8], 59.7 µM.
`CC(=O)c1cccc([C@@H](C)Oc2ccccc2C(N)=O)c1`: in assay [2], the inhibition entry is “Active”.
For the molecule `CC(=O)c1cccc(CCOc2ccc(F)cc2C(N)=O)c1`, the inhibition result in assay [1] is “inactive”. In addition, the inhibition entry in assay [2], in assay [3], in assay [4], in assay [5] and in assay [6] was “Active” throughout. Also, the IC50 was 36.9 µM in assay [7] and 51.5 µM in assay [8].
For the molecule `CC(=O)c1cccc([C@H](C)Oc2ccccc2C(N)=O)c1`, in assay [2], the inhibition result is “Active”.
Consider `CC(=O)c1cccc(CCCOc2ccccc2C(N)=O)c1`, for which the inhibition entry in assay [2] was “Active”.
Turning to `O=C(c1cc(Cc2n[nH]c(=O)c3ccccc23)ccc1F)N1CCN(C(=O)C2CC2)CC1`, the inhibition entry in assay [5] and in assay [6] was “Active” each time.
Consider `CC(=O)c1cccc(CNc2ccccc2C(N)=O)c1`, for which the inhibition result in assay [1] was “inactive”.
With `CC(=O)c1cccc(COc2ccccc2C(N)=O)c1`, the inhibition result in assay [1] is “inactive”. Moreover, the inhibition result in assay [2], in assay [3], in assay [4], in assay [5] and in assay [6] was “Active” each time. Also, the IC50 in assay [7] was found to be 15.3 µM; in assay [8], 102 µM.
On to `CC(=O)c1cc(COc2ccccc2C(N)=O)ccc1F`, for which, in assay [1], the inhibition result is “inactive”. Besides, the inhibition result in assay [2], in assay [3], in assay [4], in assay [5] and in assay [6] was “Active” each time. Further, the IC50 was determined as 39.4 µM in assay [7] and 50.1 µM in assay [8].
In the case of `CC(=O)c1cccc(C(=O)Nc2ccccc2C(N)=O)c1`, the inhibition entry in assay [1] is “inactive”.
